From the EternaBench riboswitch data

Tested on: MS2 coat protein
Experiment: apparent Kd, MS2 coat protein; higher = weaker binding; RNA-MaP array; FMN 200 µM where present
How it was run: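 The apparent Kd is reported as the median of filtered per-cluster binding-curve fits. To get these curves, designs transcribed by stalled E. coli RNA polymerase on Illumina sequencing-chip clusters were titrated with SNAP-549-labelled MS2 coat protein from 0.7 or 1.5 nM, doubling to 3 µM. Titrations were run without and then with constant ligand in 100 mM Tris-HCl pH 7.5, 80 mM KCl, 4 mM MgCl2, BSA, DTT, yeast tRNA and Tween-20, and green signal was normalised to red-channel RNA signal and control-cluster median Fmax.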

[1] = designed as: ON switch for flavin mononucleotide, no ligand
[2] = ligand present: flavin mononucleotide, designed as: ON switch for flavin mononucleotide
[3] = designed as: OFF switch for flavin mononucleotide, no ligand
[4] = ligand present: flavin mononucleotide, designed as: OFF switch for flavin mononucleotide

CUGUCGAUAUCAGGAUAUCGUUUACAUACAUGAGGAUCACCCAUGUUGACAUGGAGCAUAAUUUGCGAGAAGGGAUAACGAUAG
apparent Kd [1]: 0.0235 µM | apparent Kd [2]: 0.0143 µM

AGUCUGAGAGGAUAUACAUGAAAAAAAAAAGUUAGAUCCCUACAUGAGGAUCACCCAUGUAGAAGGCUCUGACA
apparent Kd [3]: 0.0192 µM | apparent Kd [4]: 0.0167 µM

UAUUUUAACUAAGGAUAUCUAUAUUAAUUUGAAACAUGAGGAUCACCCAUGUUCAUGGGUUUAUAAGAGAAGGUAGAUGAAUAA
apparent Kd [1]: 0.0487 µM | apparent Kd [2]: 0.0207 µM

CCUAAGGACACAGGAUAUAGCGUCGUGGCUGGGCUCCAACGGCGAGCGGCGCUAGAAGGGUGACCACAUGAGGAUCACCCAUGU
apparent Kd [1]: 0.522 µM | apparent Kd [2]: 0.15 µM

UUAAAUCAUGUAGGAUAUGCAUGGCGAAGCUACGCAGAAGGACAUGAGGAUCACCCAUGUUCUGGCUACCGAGUACGGUGGCAA
apparent Kd [3]: 0.0205 µM | apparent Kd [4]: 0.0812 µM

AAGAGCGAUUCUCCCUUCCUACAUGAGGAUCACCCAUGUACGAGAAGGCGCCGUGUAUACCACGGUGAGGAUAUCGUACGUUAC
apparent Kd [3]: 0.00523 µM | apparent Kd [4]: 0.0103 µM

AUAUCUUUAUCAGGAUAUGGACAGGCCUGUCCGUAUUGAGACAGUAACAUGAGGAUCACCCAUGUCCAGAAGGGAUCGAUGUAU
apparent Kd [3]: 0.0565 µM | apparent Kd [4]: 0.0457 µM

GCCAUCGCAUGAGGAUAUCGUCAGGUUUCCUGACGAGAAGGCAUGUCAUAAGACAUGAGGAUCACCCAUGUAGUUAAGAUGGCA
apparent Kd [1]: 0.658 µM | apparent Kd [2]: 0.057 µM

AAUCCACAUGAGGAUCACCCAUGUCAGGAUAUGGUGACGCGGGUUUCGGUGCGUGUUGCCAGAAGGGACGGCUG
apparent Kd [3]: 0.027 µM | apparent Kd [4]: 0.0467 µM

CGUCGCUGUCGAGAGGAUAUGCGGUGGUGGACAUGAGGAUCACCCAUGUUAGCGAUAGCAUCACGGUAGAAGGCUCUUACGACUG
apparent Kd [1]: 0.0214 µM | apparent Kd [2]: 0.0206 µM

GUGUGUUGCGGGCAGGAUAUGUAUUUGAGUACAUGAGGAUCACCCAUGUGCGCCUGUUUCAGGCGACAGAAGGGCCUAUCGCGAC
apparent Kd [1]: 0.159 µM | apparent Kd [2]: 0.0309 µM

GCCAUCGCAUGAGGAUAUGGCACCGUUUCGGUGCCAGAAGGCAUGUCUCUUGACAUGAGGAUCACCCAUGUAGUUAAGAUGGCA
apparent Kd [1]: 0.779 µM | apparent Kd [2]: 0.052 µM

AAAAAGGCAGGAUAUACAAAAAAGAGAAGAGAGGAGGAGGGACAUGAGGAUCACCCAUGUAGAAGGGCCAAAAA
apparent Kd [3]: 0.0315 µM | apparent Kd [4]: 0.0374 µM

GUCAGCUCGUGAGGAUAUACAACACUGCUUCGGCAGUGUAUUAAAAUCACAUGAGGAUCACCCAUGUAGAAGGCACGAGCUGAU
apparent Kd [3]: 0.00504 µM | apparent Kd [4]: 0.0077 µM

GUGCGGUAGGAGAAGGACGGAGGCUUCUUUUCAUACAUGAGGAUCACCCAUGUAGGAUAUCCUACCUCACGCGGCCUACUUCUG
apparent Kd [3]: 0.00522 µM | apparent Kd [4]: 0.00506 µM

AUGGUCAAGUGUGAGGAUAUCCAUGCUCCCACAUGAGGAUCACCCAUGUCUUAAAGGGCGUAAAGGGAGAAGGUACGAACGCCAC
apparent Kd [1]: 0.0343 µM | apparent Kd [2]: 0.0278 µM

GUGCCGAACCUAGGAUAUCUUAUCGGGUUCCGCCGUGGCUUAGCGACAUGAGGAUCACCCAUGUAAGAGAAGGAGGUGGUGGAG
apparent Kd [3]: 0.299 µM | apparent Kd [4]: 0.259 µM

ACUCGAUUUUUGGGUAUACUAUAUGAGGAUAUCAUACAUCUAUACAUGAGGAUCACCCAUGUGACUGAGAAGGCAUAUAUAAUA
apparent Kd [1]: 0.0187 µM | apparent Kd [2]: 0.00915 µM

ACGACGAAAAUCGAACGAUGUAGCAGAAGGACAUGAGGAUCACCCAUGUAAAAUGUAACAGCCAUGUAGGAUAUGCUACAUCGA
apparent Kd [3]: 0.0409 µM | apparent Kd [4]: 0.272 µM

GUGCGAGGCUAGGAUAUUGUGGGUUUUUGUCUGCGAGAAGGAGCCACAUGAGGAUCACCCAUGUGGUGUUGCUC
apparent Kd [3]: 0.0644 µM | apparent Kd [4]: 0.294 µM

GUAAAACAUGAGGAUCACCCAUGUCAACAAAGUCGAGGAUAUGGGCAAAUAAAAUAAGAACCAGAAGGCGAAUAAG
apparent Kd [1]: 0.161 µM | apparent Kd [2]: 0.0426 µM

GCAUAUCAGGGAGGAUAUGACAUGAGGAUCACCCAUGUAAUUAUGGCUCUGUCAGAAGGCCCAUCAUCACUAUAGUGACGAGAA
apparent Kd [3]: 0.479 µM | apparent Kd [4]: 0.0632 µM

UCGUGAAGGACAGGAUAUGGACAUGAGGAUCACCCAUGUACAUGGGAAUAUAUACUGCAUUUAUACUAGAAGGGUUACAUAAAU
apparent Kd [3]: 0.0129 µM | apparent Kd [4]: 0.0112 µM

GCUGCAUAGGCAGGAUAUGCAAUAAUUUGAAUAAAAUAUAACAAAUUAACAUGAGGAUCACCCAUGUAGAAGGGCCUGUGCAGU
apparent Kd [3]: 0.0175 µM | apparent Kd [4]: 0.0194 µM

GGUACCUUCACAGGAUAUGCUAUGCUUUGCGUAGCAGAAGGGUGAUACAUGAGGAUCACCCAUGUGGUGCCAGGGCGUGAGCCC
apparent Kd [1]: 0.283 µM | apparent Kd [2]: 0.278 µM

GGGCAAAAGUAGAAGGGAUAUACGAAAAGUAUAUCAGGAUAUACAUGAGGAUCACCCAUGUUCUAAAAGUGAUAAUCCUCCCUA
apparent Kd [3]: 0.07 µM | apparent Kd [4]: 0.346 µM

CCCUCGGCGUGUAGAUACAUACAUGAGGAUCACCCAUGUGAGAAGGAUAUGCACGCGUGCUGCCGGCAGAAGGUCUAGAUGGUG
apparent Kd [3]: 0.0254 µM | apparent Kd [4]: 0.0298 µM

GUGAGGUCAGGAUAUGCAUGGCGGGACUUGCGUCGUGGCGUGGAGAAGGGACAUGAGGAUCACCCAUGUGGAGC
apparent Kd [3]: 0.0556 µM | apparent Kd [4]: 0.0591 µM

UACAUGAGGAUCACCCAUGUUUUGUCGUGUAUGGUAUUUAUCUAGGAUAUCAAUGAAUUUAUUUAUGAGAAGGAGAAUAUUAAU
apparent Kd [3]: 0.04 µM | apparent Kd [4]: 0.0375 µM

GGUCGAAAGUAAGGAUAUGCCUAGGAAACCUAGGCAGAAGGUACAUGAGGAUCACCCAUGUUAACGCAAAGCGAAUAAACGACC
apparent Kd [3]: 0.0186 µM | apparent Kd [4]: 0.0274 µM

UGCGGUUGAGGAUAUACGUAGAAAUAGAUUCAUGUAAAACUACAUGAGGAUCACCCAUGUAGAAGGCAAUCGCU
apparent Kd [3]: 0.0257 µM | apparent Kd [4]: 0.217 µM

AUCAUCUCGUCAGGAUAUACGUCACUGCGUCAGCAGUGUGGUAAGAUCACAUGAGGAUCACCCAUGUAGAAGGGACGAGCUGAU
apparent Kd [3]: 0.0144 µM | apparent Kd [4]: 0.226 µM

UAUUAACACGAAGGAUAUGGUUACAUGAGGAUCACCCAUGUAUGUAUAUUGAUCUAGAUUUUUAACCAGAAGGUCGUGAGUAAA
apparent Kd [3]: 0.0508 µM | apparent Kd [4]: 0.0722 µM

UGGUUAUAUGAAGGAUAUACUUAACAUGAGGAUCACCCAUGUGGUGUUGUGAGUGAGUGAGUUUAGUAGAAGGUCAAUUCUUUU
apparent Kd [3]: 0.176 µM | apparent Kd [4]: 0.197 µM

UUGGACGUCGUAGGAUAUGUAGGAUAUUCCUACAUGAGGAUCACCCAUGUUGACAUGGAAGAAGGACAGAAGUACGAUGUCCAU
apparent Kd [2]: 0.0056 µM

AAGCCACAUGAGGAUCACCCAUGUCAGGAUAUCUCGAAAAGCAUAGAAAUAUGCGAAGAGAGAAGGGACUACUC
apparent Kd [3]: 0.0431 µM | apparent Kd [4]: 0.0677 µM

UUUAUUUUGCAAGGAUAUGUUUAAUUUUAGUUUCCUUAUACAUGAGGAUCACCCAUGUUAUACUUACAGAAGGUGCAUAAUUUU
apparent Kd [3]: 0.0816 µM | apparent Kd [4]: 0.059 µM

UUCUUACAUGAGGAUCACCCAUGUGUUGUCGUGGGAGGAUAUCCUUGUUCGGUGGCGUUGGGAGAAGGCCUAUGUU
apparent Kd [1]: 0.0393 µM | apparent Kd [2]: 0.0732 µM

AUCGCUCAGCAGAAGGGACUGACAUGAGGAUCACCCAUGUCUUUUAUGGUCAGGAUAUGUUGCCGAACCACGAAAAGUGGGUGC
apparent Kd [1]: 0.0257 µM | apparent Kd [2]: 0.00927 µM

CCUAGAGAAGGAUAUACAUGAGGAUCACCCAUGUUCCGGCGCACAAUUAUGCGCCAAUGUAGAAGGUCUGGGCA
apparent Kd [3]: 0.0236 µM | apparent Kd [4]: 0.0266 µM

UACUAUAAGGAGGAUAUCGUAUCGGAGACGAUACGAGAAGGCUUAACAUGAGGAUCACCCAUGUUCUUCAAUAU
apparent Kd [3]: 0.0154 µM | apparent Kd [4]: 0.0183 µM

GGACGUCACAUCUACAUGAGGAUCACCCAUGUCUCUUGAUAUGAGGAUAUGUAUACGAAUCGUAUACAGAAGGCAUGGACGUCC
apparent Kd [1]: 0.0269 µM | apparent Kd [2]: 0.0288 µM

UUUUACAUAGGAUAUAGUUUCUUUUACAUGAGGAUCACCCAUGUUUCUCUUCUCUCUCUUCUAGAAGGAUGUUUCU
apparent Kd [3]: 0.0348 µM | apparent Kd [4]: 0.0314 µM

GAUUUACAUGAGGAUCACCCAUGUGAGGAUAUUGGGCUAGCAGAGUGAAUUCGCUGUCCAAGAAGGUACUGGAA
apparent Kd [3]: 0.0326 µM | apparent Kd [4]: 0.0325 µM

UGAAUGUGAGGAUAUGGUGAGUAGUGCCUAAGCGCUGCUCACCAGAAGGCACAUGAGGAUCACCCAUGUACUUG
apparent Kd [3]: 0.0617 µM | apparent Kd [4]: 0.192 µM

CUAGCUUGCACAGGAUAUAGGCUCGGAGCUUACAUGAGGAUCACCCAUGUAGUGCGAGUGAAGCACUAGAAGGGUGAUGGGUAG
apparent Kd [1]: 0.0404 µM | apparent Kd [2]: 0.0228 µM

GGAUAGGACAGAGGAUAUACGUGCUAGAGAUACCAGCAAAAUUUCCUCACAUGAGGAUCACCCAUGUAGAAGGCUGUCCUAUCG
apparent Kd [3]: 0.0319 µM | apparent Kd [4]: 0.558 µM

AUAGUCGGGAGAUAAACUCGUGCGGUAGAAGGGUGAUACUGGACAUGAGGAUCACCCAUGUGCACACAGGAUAUGCCCGCGAGC
apparent Kd [1]: 0.0836 µM | apparent Kd [2]: 0.0243 µM

GGAAAUCAUGUAGGAUAUGCAUGGCGAAGCUACGCAGAAGGACAUGAGGAUCACCCAUGUUAGAGCGUCCGAGAAAGGAUGCAA
apparent Kd [3]: 0.0432 µM | apparent Kd [4]: 0.25 µM

AGAAACUACGAGAAGGACAUGUGGUCCUUCAGUUACAUGAGGAUCACCCAUGUAGGAUAUCGUAGUUUCAGGAUCGUGAGAUCG
apparent Kd [3]: 0.0404 µM | apparent Kd [4]: 0.0204 µM

GACGGUGAUGUAGGAUAUACGCUGGAUAACAGCGUAGAAGGACAUGAGGAUCACCCAUGUAAAGUGUCUCUAAAUAACACCGUC
apparent Kd [3]: 0.0207 µM | apparent Kd [4]: 0.0475 µM

AGGUCGAGUGUGAGGAUAUUGACCGGACGACCCAUCGAGAAGGCACAUGAGGAUCACCCAUGUGAUUCAGCUCA
apparent Kd [3]: 0.015 µM | apparent Kd [4]: 0.0171 µM

UGGUACUAGGGAGGAUAUGGGAAGAUACAUGAGGAUCACCCAUGUUUAAGAAUGCCCAGAGGCAACUAGAAGGCCCUAGUACCU
apparent Kd [1]: 0.0662 µM | apparent Kd [2]: 0.0169 µM

GUCAGCUCGUGAGGAUAUACAACACUGCUUCGGCAGUGUUUUAAGAUCACAUGAGGAUCACCCAUGUAGAAGGCACGAGCUGAU
apparent Kd [3]: 0.00629 µM | apparent Kd [4]: 0.044 µM

CUUUAUCACUAUACAUGAGGAUCACCCAUGUUAUCAUCAUGAGAGGAUAUCGUAUUUGGAUUUUUCGAGAAGGCUCUAUUGUAU
apparent Kd [1]: 0.152 µM | apparent Kd [2]: 0.0539 µM
